# ERp5 block – blocks human ERp5 reductase activity on insulin; 0.05% of 350,000 active; AID 651711; inhibition, % at 9.99 µM; Q15084; ERp5 insulin aggregation, absorbance 650 nm, 90 min;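 active means mean replicate inhibition above about 25%, with every replicate also reaching it, limit read from the data, passing the limit was not always enough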
# Target sequence (Q15084 whole entry, looked up): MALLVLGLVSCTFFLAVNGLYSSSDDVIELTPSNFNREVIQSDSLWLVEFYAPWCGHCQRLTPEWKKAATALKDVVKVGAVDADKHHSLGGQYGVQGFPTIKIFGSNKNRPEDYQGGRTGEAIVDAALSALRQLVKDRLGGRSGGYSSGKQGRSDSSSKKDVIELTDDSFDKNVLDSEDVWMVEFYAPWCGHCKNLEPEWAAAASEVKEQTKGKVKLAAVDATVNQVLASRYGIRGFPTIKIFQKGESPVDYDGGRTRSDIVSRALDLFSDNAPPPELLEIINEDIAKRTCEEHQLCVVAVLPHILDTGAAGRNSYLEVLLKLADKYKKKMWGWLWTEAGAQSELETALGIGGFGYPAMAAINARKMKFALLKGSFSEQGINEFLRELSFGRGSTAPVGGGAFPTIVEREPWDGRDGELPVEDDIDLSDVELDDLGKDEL
# PvdQ acylase – P. aeruginosa PvdQ acylase inhibition. purified PvdQ acylase, fluorescence plate reader. inhibition, % at 10 µM. 0.063% of 340,000 active; in the data active means inhibition above about 30%, passing the limit was not always enough;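 further: 0% = vehicle neutral wells and 100% = reference inhibitor wells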
# FN deposition inh – fibronectin deposition inhibition | AH1F fibroblasts, Alexa488-fibronectin deposition fluorescence, overnight | inhibition, % at 12.6 µM | 0.086% of 350,000 active | AID 743247;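 active means mean inhibition across replicates of 30% or more, regardless of how many single replicates reach that level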;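 further: positive control wells lacked labelled fibronectin entirely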
#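 Assay system: AH1F fibroblasts / Quantity: 10000 cells per well / Medium: DMEM plus 2% serum, read in PBS / Reagent: labelled fibronectin 24 nM / Dosing: single dose, pinned / Times: 1 h cell attachment, overnight exposure to compound and label / Signal: fluorescence, ex 485 nm, em 525 nm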
# HIV Env fusion – HIV envelope-mediated fusion inhibition; inhibition, % at 12.3 µM; HeLa-JRFL Env/CEM21 cell fusion, luciferase; AID 651610; 1.1% of 360,000 active;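 active means mean replicate inhibition score of at least 50 and every replicate individually at or above 50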;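 further: 0% = plate neutral controls and 100% = maraviroc near 300 nM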
# PDI turbidity – inhibitors of human protein disulfide isomerase; inhibition, % at 10 µM; P07237; 0.052% of 350,000 active; PDI insulin aggregation turbidity, A650, 90 min; AID 588391;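 active means mean inhibition across replicates of 30% or more, whatever share of single replicates reach that level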
# rRNA inh HTS – inhibitors of bacterial rRNA selective over humanized ribosomes. GFP signal change (wild-type ribosome), % (concentration not given with the values). E. coli WT GFP vs humanized-ribosome RFP mutants, fluorescence, 24 h; active compounds read low; DMSO median 0, no signal -100. AID 720706. 1.6% of 350,000 active;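 active means significant combined selectivity score with lowered wild-type GFP, culture density cut under 30%, mutant RFP and density less affected; inactive means any of these conditions unmet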
# * hit, by the source's call; . = not tested or not shown; [ ] = remark or other dose. Compounds with a hit are over-represented: about 2.2% of the library has one in this group of screens.
SMILES,ERp5 block,PvdQ acylase,FN deposition inh,HIV Env fusion,PDI turbidity,rRNA inh HTS
Cc1nc(C)c(C(=O)OCC(=O)NCCc2ccc(S(N)(=O)=O)cc2)s1,-5,-2,-2,9,-7,12
CC(=O)Nc1ccc2c(c1)C(=O)N(C)C[C@H](C)[C@@H](CN(C)C(C)=O)O2,.,.,.,.,.,0
CC(C)(C)n1nnnc1C(c1cccs1)N(Cc1ccccc1)Cc1cccnc1 (stereo unspecified),.,-12,.,.,13,.
O=C1NC(=Nc2ccc(O)cc2)S/C1=C\C=C\c1ccco1,3,-8,6,-426,9,-24*
CCC(=O)N1[C@H](CO)[C@H](c2ccc(C#CC3CCCC3)cc2)[C@@H]1CNC(C)C,.,.,8,.,.,6
CC(C)CC#Cc1ccc([C@@H]2[C@H](CO)N3CCCCN(S(=O)(=O)c4ccc(F)cc4)C[C@@H]23)cc1,-1,.,.,.,.,-19*
COc1ccccc1N1CCN(C(=O)CSc2ncccc2-c2nc3ccccc3[nH]2)CC1,.,-8,2,-8,-4,.
COc1ccc(OC)c(Nc2c3ccccc3nc3ccccc23)c1,-4,-3,7,13,0,-6
O=C(c1ccc(Cl)cc1)N1CCCCC(Sc2nnc(-c3ccc4c(c3)OCO4)o2)C1=O (stereo unspecified),.,-3,5,60*,-4,.
CCCNC(=O)N1[C@H](CO)[C@H](c2ccc(C3=CCCCC3)cc2)[C@@H]1CNC(C)C,3,.,-9,.,.,1
COc1ccc(-c2cn(-c3ccc(Cl)cc3)c3[n+]2CCCCC3)cc1,7,-13,-12,-3,1,-35*
CCn1c(SCC(=O)N2CCN(c3ccccc3)CC2)nnc1-c1cc2cc(Cl)ccc2o1,.,-4,.,68*,7,.
Cc1ccc(O)c(C2=NCCNC(C(F)(F)C(F)F)=C2)c1,.,-1,0,4,-2,.
COc1ccc(NC(=O)N(C)C[C@H]2Oc3ccc(NC(=O)Cc4cn(C)c5ccccc45)cc3C(=O)N([C@@H](C)CO)C[C@H]2C)cc1,1,.,.,5[16.7 µM],.,-1
C=CCOc1c(Br)cc(C2C3=C(CCCC3=O)N(C)C3=C2C(=O)CCC3)cc1OCC,2,-13,-1,-2,1,-34*
O=C(NCc1ccco1)c1ccc(Cn2c(=O)c3ccccc3n(Cc3cccc(Cl)c3)c2=O)cc1,.,-6,6,89*,3,.
COc1ccc(-c2cnn3c(N)c(S(=O)(=O)c4ccccc4)cnc23)cc1,.,-10,8,15,8,.
C[C@@H]1CCCCO[C@@H](CN(C)Cc2ccc(C(F)(F)F)cc2)[C@H](C)CN([C@@H](C)CO)C(=O)c2cc(NC(=O)NC3CCCCC3)ccc2O1,6,.,.,21[16.7 µM],.,3
Cc1nc(C(=O)Nc2ccc(Cl)cc2)sc1C1(C)CC(c2cccc([N+](=O)[O-])c2)=NO1 (stereo unspecified),-4,-1,9,55*,1,13
Fc1cccc(-c2cc3nc4c(c(N5CCOCC5)n3n2)CCCC4)c1,.,9,5,30,-6,.
CN(Cc1c(F)cccc1Cl)C(=O)c1ccc(NS(=O)(=O)c2ccc3[nH]c(=O)[nH]c3c2)cc1,-1,9,1,-11,-12,-22*
CN(C)C(=O)c1cccc(-c2ccc3c(c2)[C@H]2[C@H](CCN2C(=O)c2ccc4c(c2)OCO4)[C@@H](CO)N3)c1,.,.,11,.,.,-7
C[C@H](O)C#Cc1ccc2c(c1)O[C@@H](CN(C)C)[C@H](C)CN([C@H](C)CO)S2(=O)=O,-2,.,48*,-10[16.7 µM],.,-2
C[C@H]1CN([C@@H](C)CO)C(=O)c2cccc(NC(=O)Nc3ccc4c(c3)OCO4)c2O[C@H]1CN(C)S(=O)(=O)c1cn(C)cn1,2,.,5,.,.,1
C/C=C/c1ccc2c(c1)O[C@H](CN(C)C(=O)NC(C)C)[C@H](C)CN([C@H](C)CO)S2(=O)=O,0,.,-1,18[16.7 µM],.,-3
SMILES,ERp5 block,PvdQ acylase,FN deposition inh,HIV Env fusion,PDI turbidity,rRNA inh HTS
CCN(CC)S(=O)(=O)c1ccc(N2CCCC2)c(NC(=O)c2ccc(OC)cc2OC)c1,14,4,-2,19,-2,-22
CCC(C)(C)c1ccc(OCCCC[n+]2cccc(C)c2)c(C(C)(C)CC)c1,-2,9,18,129*,21,-59
COCC(=O)Nc1ccc2c(c1)C(=O)N(C)[C@@H]1CC[C@H](CC(=O)NC3CCCC3)O[C@@H]1CO2,.,.,-12,21[16.7 µM],.,-1
CO[C@@H](CN(C)S(=O)(=O)c1ccc(Cl)cc1)[C@@H](C)CN([C@@H](C)CO)S(=O)(=O)c1cccc(Cl)c1,0,.,14,43[16.7 µM],.,-4
COc1cc2c(cc1OC)C(c1ccc(-c3ccc(Cl)c(Cl)c3)o1)=NCC2,.,-6,10,83*,-1,.
CC(C)c1ccc(S(=O)(=O)N2CCC(C(=O)NCc3ccco3)CC2)cc1,5,12,3,56*,19,0
CCNC(=O)C[C@@H]1CC[C@@H]2[C@@H](COc3ccc(NC(=O)Nc4cccc(Cl)c4)cc3C(=O)N2C)O1,2,.,-18,22[16.7 µM],.,-6
C[C@H](CO)N1C[C@H](C)[C@@H](CN(C)S(=O)(=O)c2ccc(Cl)cc2)Oc2ccc(NC(=O)Nc3cccc4ccccc34)cc2CC1=O,5,.,-4,-24[16.7 µM],.,5
C[C@@H]1CN([C@H](C)CO)C(=O)c2cc(NC(=O)CCCN(C)C)ccc2O[C@@H]1CN(C)Cc1ccc(C(F)(F)F)cc1,11,.,.,14[16.7 µM],.,1
Nc1[nH]c(C(=O)c2ccccc2)c(-c2ccc([N+](=O)[O-])cc2)c1C(=O)NCCc1c[nH]c2ccccc12,2,.,18,-21,.,-22
COc1ccc(-c2cc(C)no2)cc1S(=O)(=O)NCC(C)c1ccccc1 (stereo unspecified),2,-5,-6,56*,6,-2
CCn1c2ccccc2c2cc(CNCc3ccc(OC)cc3OC)ccc21,3,-10,3,56*,1,-53
Cc1c(C)[n+](=O)c2c(n1[O-])CCC2,.,-7,.,.,-1,.
COc1ccc2c3c(n(C)c2c1)[C@H](CO)N(C(=O)C1CCOCC1)CC31CCN(Cc2cccc(F)c2)CC1,4,.,.,55*[16.7 µM],.,-5
Cc1c(CCC(=O)O)c(=O)oc2c(C)c3occ(-c4ccc(Br)cc4)c3cc12,-1,-3,3,3,-2,-16*
O=C(C[C@@H]1CC[C@H]2[C@@H](COC[C@H](O)CN2C(=O)Nc2ccc(Cl)cc2)O1)N1CCCCC1,-1,.,-2,.,.,-47
